ChEMBL document CHEMBL5154895, “Mechanistic Studies and In Vivo Efficacy of an Oxadiazole-Containing Antibiotic” (J Med Chem, 2022)
Active and inactive are the calls of the source.

Experiments:
[1] = system: Staphylococcus aureus; experiment: Downregulation of DNA recombination protein RecF expression in Staphylococcus aureus measured after 2 hrs by LC-MS/MS analysis; assay type: functional
Procedure, shortened: (§1)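 S. aureus ATCC 25923 at OD600 0.6 was treated with compound or DMSO for 2 h at 37 °C, normalised to OD600 1.1, and washed in PBS. Cells were pressure-lysed in 100 mM ammonium bicarbonate, then acetone-precipitated, reduced with DTT, alkylated with iodoacetamide, and digested with trypsin/Lys-C. Peptides were desalted and run on LC-MS/MS. Label-free quantitation used proteins present in all 3 samples, filtered at p<0.05 against DMSO.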

[2] = Toxicity in Balb/c mouse infected with methicillin-resistant Staphylococcus aureus USA300 assessed as hemorrhage administered topically twice daily 2 days post infection and measured after 5 days post compound treatment by H and E staining based histopathological analysis; details: in vivo, topical_or_ocular, 120 h, time 5 day
Procedure, shortened: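 MRSA USA300-infected punch wounds in mice, n=5. Topical 2% agent or petroleum jelly vehicle twice daily from day 2 for 5 days. The left wound was formalin-fixed, cut into 4-μm sections and H&E-stained. Whole slides were scanned and assessed by a board-certified veterinary pathologist for necrosis, inflammation, haemorrhage and related features.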

[3] = system: Staphylococcus aureus; experiment: Downregulation of copper-translocating P-type ATPase protein expression in Staphylococcus aureus measured after 2 hrs by LC-MS/MS analysis; assay type: functional; procedure, shortened: as §1
[4] = system: Staphylococcus aureus; experiment: Antibacterial activity against methicillin-sensitive Staphylococcus aureus ATCC 6538 assessed as inhibition of bacterial growth incubated for 18 to 20 hrs by broth microdilution method; assay type: functional; details: time 18-20 hrs
Procedure, shortened: (§2)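 Broth microdilution per CLSI. Inoculum was set to 0.5 McFarland and diluted in CAMHB to about 5×10^5 CFU/mL. Serial dilutions of agent were incubated aerobically at 37 °C for 18–20 h. MIC was read visually as the lowest concentration with complete growth inhibition.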

[5] = system: Staphylococcus aureus; experiment: Antibacterial activity against vancomycin-resistant Staphylococcus aureus 12 assessed as inhibition of bacterial growth incubated for 18 to 20 hrs by broth microdilution method; assay type: functional; details: time 18-20 hrs; procedure, shortened: as §2
[6] = system: Staphylococcus aureus; experiment: Downregulation of threonine synthase protein expression in Staphylococcus aureus measured after 2 hrs by LC-MS/MS analysis; assay type: functional
Procedure, shortened: (§3)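 S. aureus ATCC 25923 at OD600 0.6 exposed to compound or DMSO control for 2 h at 37°C, normalized to OD600 1.1 and PBS-washed. Cells were pressure-cycling lysed in 100 mM ammonium bicarbonate, and 50 μg protein was acetone-precipitated, reduced and alkylated, then Trypsin/Lys-C digested and C18-desalted. About 1 μg peptides went to LC-MS/MS. Label-free quantitation kept proteins present in all 3 samples, filtered at p <0.05.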

[7] = system: Staphylococcus aureus; experiment: Upregulation of haptoglobin-binding heme uptake protein HarA expression in Staphylococcus aureus measured after 2 hrs by LC-MS/MS analysis; assay type: functional; procedure, shortened: as §3
[8] = system: Streptococcus pneumoniae; experiment: Antibacterial activity against […] ATCC 700677 assessed as inhibition of bacterial growth incubated for 18 to 20 hrs by broth microdilution method; assay type: functional; details: time 18-20 hrs
Procedure, shortened: (§4)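 Broth microdilution per CLSI. S. pneumoniae was diluted to about 5×10^5 CFU/mL in TSB and incubated with serial dilutions of agent at 37 °C for 18–20 h under 5% CO2. MIC was read visually as the lowest concentration completely inhibiting growth.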

[9] = system: Staphylococcus aureus; experiment: Downregulation of sodium ABC transporter ATP-binding protein expression in Staphylococcus aureus measured after 2 hrs by LC-MS/MS analysis; assay type: functional; procedure, shortened: as §3
[10] = system: Streptococcus pneumoniae; experiment: Antibacterial activity against cephalosporin-resistant Streptococcus pneumoniae ATCC 51916 assessed as inhibition of bacterial growth incubated for 18 to 20 hrs by broth microdilution method; assay type: functional; details: time 18-20 hrs; procedure, shortened: as §4
[11] = system: Staphylococcus aureus; experiment: Upregulation of Bsh protein expression in Staphylococcus aureus assessed as log2 of fold change in protein level measured after 2 hrs by LC-MS/MS analysis relative to control; assay type: functional; procedure, shortened: as §3
[12] = system: Staphylococcus aureus; experiment: Upregulation of acyl phosphatase expression in Staphylococcus aureus measured after 2 hrs by LC-MS/MS analysis; assay type: functional; procedure, shortened: as §3
[13] = system: Staphylococcus aureus; experiment: Downregulation of nitrite reductase (NAD(P)H) small subunit protein expression in Staphylococcus aureus measured after 2 hrs by LC-MS/MS analysis; assay type: functional; procedure, shortened: as §3
[14] = system: Staphylococcus aureus; experiment: Downregulation of LukD protein expression in Staphylococcus aureus assessed as log2 of fold change in protein level measured after 2 hrs by LC-MS/MS analysis relative to control; assay type: functional; procedure, shortened: as §1
[15] = system: Staphylococcus aureus; experiment: Antibacterial activity against Staphylococcus aureus ATCC 25923 assessed as inhibition of bacterial growth incubated for 18 to 20 hrs by broth microdilution method; assay type: functional; details: time 18-20 hrs
Procedure, shortened: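 Broth microdilution per CLSI. Inoculum at 0.5 McFarland, diluted in cation-adjusted Mueller Hinton broth to about 5 × 10^5 CFU/mL. Serial compound dilutions incubated aerobically at 37° C for 18–20 hours. MIC taken as the lowest concentration completely inhibiting visible growth.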

[16] = system: Staphylococcus aureus; experiment: Upregulation of 23S rRNA (pseudouridine(1915)-N(3))-methyltransferase RImH expression in Staphylococcus aureus measured after 2 hrs by LC-MS/MS analysis; assay type: functional; procedure, shortened: as §3
[17] = system: Staphylococcus aureus; experiment: Upregulation of Cro/CI family transcriptional regulator expression in Staphylococcus aureus measured after 2 hrs by LC-MS/MS analysis; assay type: functional; procedure, shortened: as §3
[18] = system: Staphylococcus aureus; experiment: Downregulation of peptidase protein expression in Staphylococcus aureus measured after 2 hrs by LC-MS/MS analysis; assay type: functional; procedure, shortened: as §3
[19] = system: Staphylococcus aureus; experiment: Downregulation of NarG protein expression in Staphylococcus aureus assessed as log2 of fold change in protein level measured after 2 hrs by LC-MS/MS analysis relative to control; assay type: functional; procedure, shortened: as §1
[20] = system: Staphylococcus aureus; experiment: Downregulation of CDP-diacylglycerol-glycerol-3-phosphate-3-phosphatidyltransferase protein expression in Staphylococcus aureus measured after 2 hrs by LC-MS/MS analysis; assay type: functional; procedure, shortened: as §1
[21] = system: Staphylococcus aureus; experiment: Upregulation of ribonuclease HIII expression in Staphylococcus aureus measured after 2 hrs by LC-MS/MS analysis; assay type: functional; procedure, shortened: as §3
[22] = system: Enterococcus faecium; experiment: Antibacterial activity against vancomycin-resistant Enterococcus faecium ATCC 700221 assessed as inhibition of bacterial growth incubated for 18 to 20 hrs by broth microdilution method; assay type: functional; details: time 18-20 hrs
Procedure, shortened: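 Broth microdilution per CLSI. Enterococci were diluted to about 5×10^5 CFU/mL in TSB and incubated aerobically with serial dilutions of agent at 37 °C for 18–20 h. MIC was read visually as the lowest concentration with no visible growth.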

[23] = system: Staphylococcus aureus; experiment: Upregulation of zinc ABC transporter ATP-binding protein expression in Staphylococcus aureus measured after 2 hrs by LC-MS/MS analysis; assay type: functional; procedure, shortened: as §3
[24] = system: Staphylococcus aureus; experiment: Downregulation of glutamyl endopeptidase protein expression in Staphylococcus aureus measured after 2 hrs by LC-MS/MS analysis; assay type: functional; procedure, shortened: as §1
[25] = system: Staphylococcus aureus; experiment: Downregulation of site-specific integrase protein expression in Staphylococcus aureus measured after 2 hrs by LC-MS/MS analysis; assay type: functional; procedure, shortened: as §3
[26] = system: Staphylococcus aureus; experiment: Downregulation of sodium ABC transporter permease protein expression in Staphylococcus aureus measured after 2 hrs by LC-MS/MS analysis; assay type: functional; procedure, shortened: as §3
[27] = system: Staphylococcus aureus; experiment: Downregulation of DNA-binding response regulator protein expression in Staphylococcus aureus measured after 2 hrs by LC-MS/MS analysis; assay type: functional; procedure, shortened: as §1
[28] = system: Staphylococcus aureus; experiment: Upregulation of siderophore biosynthesis protein SbnC expression in Staphylococcus aureus measured after 2 hrs by LC-MS/MS analysis; assay type: functional; procedure, shortened: as §3
[29] = system: Staphylococcus aureus; experiment: Downregulation of carboxylesterase protein expression in Staphylococcus aureus measured after 2 hrs by LC-MS/MS analysis; assay type: functional; procedure, shortened: as §1
[30] = system: Staphylococcus aureus; experiment: Downregulation of EssB protein expression in Staphylococcus aureus assessed as log2 of fold change in protein level measured after 2 hrs by LC-MS/MS analysis relative to control; assay type: functional; procedure, shortened: as §1

CC1CC(C)CN(S(=O)(=O)c2ccc(C(=O)Nc3nnc(-c4ccc(C(F)(F)F)cc4)o3)cc2)C1 (stereo not given)
3.6: log2FC [11]
0.06 µg/mL: MIC [8] | MIC [10]
0.25 µg/mL: MIC [4] | MIC [5] | MIC [15] | MIC [22]
-3.3: log2FC [30]
Toxic: Activity [2]
-2: log2FC [14] | log2FC [19]
active: Activity [1] | Activity [3] | Activity [6] | Activity [7] | Activity [9] | Activity [12] | Activity [13] | Activity [16] | Activity [17] | Activity [18] | Activity [20] | Activity [21] | Activity [23] | Activity [24] | Activity [25] | Activity [26] | Activity [27] | Activity [28] | Activity [29]
